Bioassay records deposited in PubChem by NMMLSC.
This is a sample that favours compounds with a hit; in the whole collection about 2.3% have one here.
MEKK2 mut-MEK5: MEK5 binding signal on mutant MEKK2 PB1, primary screen, biochemical, multiplex bead flow cytometry, Alexa488-MEK5. Alexa488-MEK5 binding to MEKK2 mutant. percent response, % at 10 µM. 0.35% of 290,000 active. AID 1530, 2009; in the data active = percent response above about 24%, passing the limit was not always enough
MEKK2wt PB1 HTS: modulators of MEK5 binding to wildtype MEKK2, primary screen, biochemical, multiplex bead flow cytometry, Alexa488-MEK5; Mitogen-activated protein kinase kinase kinase 2 (Homo sapiens), Q9Y2U5; binding response (% of control), % at 10 µM; Alexa488-MEK5 binding to MEKK2 WT; actives lie on both sides; 1.1% of 290,000 active; in the data active = binding response below about 67% or above about 130%
MEKK3 PB1 HTS: modulators of MEKK3-MEK5 PB1 binding, primary screen, biochemical, wildtype MEKK3, multiplex bead flow cytometry, Alexa488-MEK5; Mitogen-activated protein kinase kinase kinase 3 (Homo sapiens), Q99759; bead-based flow cytometry, Alexa488-MEK5 binding to MEKK3; actives lie on both sides; 0 = blocked by unlabeled MEK5, 100 = vehicle; binding response (% of control), % at 10 µM; 1.4% of 290,000 active; AID 1529, 2009;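 active = binding response more than 3 SD above or below the average of its plate-row segment, actives on both sides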;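 note: Alexa488 bead fluorescence after subtracting the streptavidin-only scavenger bead signal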
Target sequence (Q99759 whole entry, looked up): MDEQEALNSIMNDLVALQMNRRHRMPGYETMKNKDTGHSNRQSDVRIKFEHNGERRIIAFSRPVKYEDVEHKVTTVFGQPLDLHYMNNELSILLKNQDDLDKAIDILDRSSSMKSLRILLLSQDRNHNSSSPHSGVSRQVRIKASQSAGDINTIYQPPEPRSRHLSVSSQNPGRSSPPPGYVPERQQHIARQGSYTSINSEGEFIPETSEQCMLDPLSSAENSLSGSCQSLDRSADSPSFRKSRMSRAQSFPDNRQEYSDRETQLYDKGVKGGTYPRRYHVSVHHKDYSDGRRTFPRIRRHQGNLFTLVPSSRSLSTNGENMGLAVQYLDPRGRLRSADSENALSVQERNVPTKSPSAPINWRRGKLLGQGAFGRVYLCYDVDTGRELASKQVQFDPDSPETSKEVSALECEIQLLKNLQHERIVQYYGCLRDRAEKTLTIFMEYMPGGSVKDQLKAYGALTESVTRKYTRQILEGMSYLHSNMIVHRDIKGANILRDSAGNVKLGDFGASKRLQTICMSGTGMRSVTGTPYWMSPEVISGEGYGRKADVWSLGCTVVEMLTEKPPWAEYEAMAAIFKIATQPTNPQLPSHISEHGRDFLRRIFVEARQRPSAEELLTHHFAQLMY
ABCG2 inh: ABCG2 efflux pump inhibitors, primary screen, multiplex with ABCB1, IgMXP3 cells, flow cytometry. JC-1 efflux. Broad substrate specificity ATP-binding cassette transporter ABCG2 (Homo sapiens), Q9UNQ0. 0.1% of 190,000 active. inhibition, % at 6.6 µM;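 active = inhibition above 80%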;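 note: 0% = DMSO and 100% = nicardipine control wells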
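Test system: IgMXP3 cells (ABCG2) mixed with DDAO far-red-labelled CCRF-Adr cells (ABCB1). Reagent: JC-1 transporter substrate. Compound dosing: single test compound dose, 6.6 µM final. Times: 10 min compound exposure, 25 °C. Detection: flow cytometry of retained JC-1 fluorescence. Read-out basis: efflux inhibition in percent versus controls. Controls: nicardipine and DMSO wells.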
ABCB1 block: ABCB1 efflux pump inhibitors, primary screen, cell-based, multiplex, flow cytometry, ABCG2 counter-screen. ATP-dependent translocase ABCB1 (Homo sapiens), P08183. CCRF-Adr cells, JC-1 efflux. inhibition, % at 6.6 µM. 0.067% of 190,000 active. AID 1326, 2008; in the data active = inhibition above about 40%;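 note: 0% = vehicle and 100% = reference inhibitor; higher value means more JC-1 retained so stronger ABCB1 efflux block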
MEKK2wt confirm: modulators of MEK5 binding to wildtype MEKK2, confirmation, biochemical, single concentration, multiplex bead flow cytometry; binding response (% of control), % at 10 µM; 2.4% of 5,900 active; AID 1892, 2009; Alexa488-MEK5 binding to MEKK2 WT; actives lie on both sides; shares compounds with MEKK3 PB1 HTS; in the data active = binding response below about 16% or above about 210%; inactive = in between
MEKK2mut-MEK5: mutant MEKK2 PB1-MEK5 binding signal retest – biochemical, single concentration, multiplex bead flow cytometry, confirmation. shares compounds with MEKK3 PB1 HTS. percent response, % at 10 µM. 2% of 5,900 active. Alexa488-MEK5 binding to MEKK2 mutant; in the data active = percent response mostly above about 71%, no sharp cut-off; inactive = mostly below about 38%;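 note: higher means compound restores mutant binding toward wildtype level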
MEKK3 confirm: MEKK3 wild-type PB1 binding to MEK5, inhibitors, confirmation, biochemical, bead multiplex flow cytometry, single concentration, wildtype; binding response (% of control), % at 10 µM; AID 1894, 2009; Alexa488-MEK5 binding to MEKK3; stronger effect = lower value; 1.8% of 5,900 active; shares compounds with MEKK3 PB1 HTS;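 active = binding response below 72% of control, or above a set upper limit, though filed actives all read lower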;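 note: 100% = DMSO only wells and 0% = binding blocked by excess unlabeled MEK5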
Numbers without * were called inactive; [ ] = remark or other dose.

Results for N#CCS(=O)(=O)c1ccccc1 ?
MEKK2 mut-MEK5: -2; MEKK2wt PB1 HTS: 99; MEKK3 PB1 HTS: 101

How did COCc1nnc(NS(=O)(=O)c2ccc(C)cc2)s1 do in these assays?
MEKK2 mut-MEK5: -16; MEKK2wt PB1 HTS: 0.0*[inhibitor]; MEKK3 PB1 HTS: 0.0*[inhibitor]; ABCG2 inh: -1; ABCB1 block: 0; MEKK2wt confirm: 99; MEKK2mut-MEK5: -2; MEKK3 confirm: 99

Results for O=C1CC(C(=O)N2CCCc3ccccc32)CN1c1ccc(Cl)cc1 (configuration not stated) ?
MEKK2 mut-MEK5: -6; MEKK2wt PB1 HTS: 94; MEKK3 PB1 HTS: 101

How did COc1cc(CNC2CCCC2)cc(Cl)c1OCc1ccc(F)cc1 do in these assays?
MEKK2 mut-MEK5: 25*; MEKK2wt PB1 HTS: 126; MEKK3 PB1 HTS: 98; ABCG2 inh: 1; ABCB1 block: 1; MEKK2wt confirm: 127; MEKK2mut-MEK5: 10; MEKK3 confirm: 104

How did CCc1ccc(-c2cc(C(=O)NCc3ccccn3)c3ccccc3n2)cc1 do in these assays?
MEKK2 mut-MEK5: -3; MEKK2wt PB1 HTS: 96; MEKK3 PB1 HTS: 94; ABCG2 inh: 19; ABCB1 block: 11

Results for O=C(N/N=C/c1ccccc1)c1ccc(OCc2ccccc2)cc1 ?
MEKK2 mut-MEK5: -7; MEKK2wt PB1 HTS: 96; MEKK3 PB1 HTS: 97; ABCG2 inh: 3; ABCB1 block: 0

What do the screens show for `COc1ccc(N2C(=O)/C(=C/c3ccc([N+](=O)[O-])cc3)C=C2c2ccccc2)cc1`?
MEKK2 mut-MEK5: -6; MEKK2wt PB1 HTS: -10*; MEKK3 PB1 HTS: 76*[inhibitor]; ABCG2 inh: 1; ABCB1 block: 0; MEKK2wt confirm: 88; MEKK2mut-MEK5: -5; MEKK3 confirm: 91

How did Cc1sc2nc(CN3CCCC3)nc(N3CCN(S(=O)(=O)c4cccs4)CC3)c2c1C do in these assays?
MEKK2 mut-MEK5: 4; MEKK2wt PB1 HTS: 145*; MEKK3 PB1 HTS: 103; ABCG2 inh: 1; ABCB1 block: 2; MEKK2wt confirm: 141; MEKK2mut-MEK5: 36; MEKK3 confirm: 109

Results for Cc1cccc(NC(=O)COC(=O)Cc2c[nH]c3ccccc23)c1C ?
MEKK2 mut-MEK5: -4; MEKK2wt PB1 HTS: 92; MEKK3 PB1 HTS: 91; ABCG2 inh: 4; ABCB1 block: 0

How did CCOC(=O)N1CCC(NC(=O)c2cc(C(=O)Nc3cccc(C(F)(F)F)c3)ccc2CO)CC1 do in these assays?
MEKK2 mut-MEK5: 1; MEKK2wt PB1 HTS: 117; MEKK3 PB1 HTS: 131*; ABCG2 inh: 0; ABCB1 block: 0; MEKK2wt confirm: 103; MEKK2mut-MEK5: -1; MEKK3 confirm: 103

What do the screens show for `CCn1c(SCC(=O)c2c[nH]c3ccccc23)nc2cc(S(=O)(=O)N3CCOCC3)ccc21`?
MEKK2 mut-MEK5: 3; MEKK2wt PB1 HTS: 62*[inhibitor]; MEKK3 PB1 HTS: 96; ABCG2 inh: 5; ABCB1 block: 0; MEKK2wt confirm: 104; MEKK2mut-MEK5: 1; MEKK3 confirm: 104

How did COc1ccc(N2CCN(S(=O)(=O)CCNC(=O)c3ccc(Br)o3)CC2)cc1 do in these assays?
MEKK2 mut-MEK5: 4; MEKK2wt PB1 HTS: 103; MEKK3 PB1 HTS: 102

What do the screens show for `O=C1N=c2ccccc2=C1c1sc(=O)[nH]c1O`?
MEKK2 mut-MEK5: -2; MEKK2wt PB1 HTS: 92; MEKK3 PB1 HTS: 94

What do the screens show for `O=C(O)c1cc(Cl)c(Cl)cc1C(=O)N1CCOCC1`?
MEKK2 mut-MEK5: 1; MEKK2wt PB1 HTS: 100; MEKK3 PB1 HTS: 98; ABCG2 inh: 1; ABCB1 block: 1

How did CC(=O)c1ccc(NC(=O)C(C)n2c3ccccc3c3nc(=O)cc(C)n32)cc1 (configuration not stated) do in these assays?
MEKK2 mut-MEK5: -17; MEKK2wt PB1 HTS: 52; MEKK3 PB1 HTS: 44*[inhibitor]; MEKK2wt confirm: 103; MEKK2mut-MEK5: -3; MEKK3 confirm: 103

How did CN1CCN(CCCCOc2ccccc2C=O)CC1 do in these assays?
MEKK2 mut-MEK5: 28; MEKK2wt PB1 HTS: 200*; MEKK3 PB1 HTS: 128*; ABCG2 inh: 1; ABCB1 block: 0; MEKK2wt confirm: 172; MEKK2mut-MEK5: 47; MEKK3 confirm: 105

What do the screens show for `CCn1c(O)c(N=NC(=O)CNc2cccc(C)c2)c2ccccc21`?
MEKK2 mut-MEK5: 1; MEKK2wt PB1 HTS: 107; MEKK3 PB1 HTS: 148*; ABCG2 inh: 32; ABCB1 block: 1; MEKK2wt confirm: 100; MEKK2mut-MEK5: 3; MEKK3 confirm: 102

What do the screens show for `CC1CCCCN1CCCNC(=O)c1ccc(NC(=O)C2=CSCCO2)cc1` (configuration not stated)?
MEKK2 mut-MEK5: 3; MEKK2wt PB1 HTS: 109; MEKK3 PB1 HTS: 98

How did CC1=C(C)CC(C(=O)Nc2nccs2)C(C(=O)O)C1 (configuration not stated) do in these assays?
MEKK2 mut-MEK5: 0; MEKK2wt PB1 HTS: 99; MEKK3 PB1 HTS: 98

Results for NC(=O)c1ccccc1NC(=O)COc1ccc2c(c1)OCO2 ?
MEKK2 mut-MEK5: 4; MEKK2wt PB1 HTS: 105; MEKK3 PB1 HTS: 103

What do the screens show for `CN(c1ccc(F)cc1)S(=O)(=O)c1ccc(Cl)c(C(=O)Nc2ccc3c(c2)CCC3)c1`?
MEKK2 mut-MEK5: 1; MEKK2wt PB1 HTS: 111; MEKK3 PB1 HTS: 134*; ABCG2 inh: 10; ABCB1 block: 1; MEKK2wt confirm: 104; MEKK2mut-MEK5: -5; MEKK3 confirm: 101

How did O=C1CC(c2cccc(Oc3ccccc3)c2)NC(=O)N1 (configuration not stated) do in these assays?
MEKK2 mut-MEK5: -21; MEKK2wt PB1 HTS: -1.0*[inhibitor]; MEKK3 PB1 HTS: 0.0*[inhibitor]; ABCG2 inh: 16; ABCB1 block: 0; MEKK2wt confirm: 101; MEKK2mut-MEK5: 2; MEKK3 confirm: 101
